From publication PMC5026623 (Circulation research, 2016)

Target: apoA1 (Homo sapiens, UniProt P02647)
Experiment: surface plasmon resonance, protein immobilised on CM5 chip
Type: binding
Method in brief: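 Biosensor binding-kinetics run: apoA1 covalently coupled to a CM5 sensor chip, with apoA2 and apoE coupled the same way for comparison. Kinetics of test lipid binding to the immobilised protein recorded.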

apoA1, sequence (P02647 25-267): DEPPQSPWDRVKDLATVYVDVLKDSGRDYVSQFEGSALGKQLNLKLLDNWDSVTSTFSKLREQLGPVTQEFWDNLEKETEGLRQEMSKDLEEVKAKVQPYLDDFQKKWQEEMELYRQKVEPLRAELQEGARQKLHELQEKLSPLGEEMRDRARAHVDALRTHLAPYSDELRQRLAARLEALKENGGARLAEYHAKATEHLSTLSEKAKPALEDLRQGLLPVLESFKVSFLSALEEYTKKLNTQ

Kd: 140 nM
Substance: PIP2
